A selection: hits, their analogues and other compounds. The true share with any hit is near 1.1%.
Cneo AK release: Cryptococcus neoformans lysis via adenylate kinase release | lysis activity, % at 15 µM | C. neoformans lysis, adenylate kinase release luminescence, 4 h; normalised: neutral wells 0, clomiphene wells 100 | hit rate 0.2% among 360,000;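 active means mean lysis activity across replicates of at least 80%, whatever share of replicates individually reach that level; inactive means mean lysis activity below 80%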
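Assay system: log-phase C. neoformans yeast / Quantity: yeast cell density of 5 × 10^6 cells/mL / Medium: fresh YPD growth medium / Compound: single dose / Timing: static 4 h at 37 °C with compound, 1 h detection / Measured by: adenylate kinase release luminescence / Read-out: lysis from increased AK signal / Benchmarks: Clomiphene as positive lysis control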
miR122 inh: miR-122 inhibition in Huh7 cells; hit rate 0.3% among 340,000; Huh7 miR-122 Renilla luciferase sensor, 48 h; neutral wells = 0, positive control = 100; AID 602342; activation (reporter increase), % at 12.5 µM;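 active means mean replicate activation score at least 90 and every replicate individually at or above 90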;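 further: higher luciferase means less miR-122 activity so hits act as miR-122 inhibitors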
CAL PDZ FP-1: inhibitors of human CAL PDZ peptide binding; hit rate 0.92% among 300,000; inhibition, % at 24.9 µM; purified CAL PDZ, TMR-peptide fluorescence polarization, 1 h; Q9HD26;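 active means mean inhibition of at least 30% with at least half of replicates also reaching 30%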;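 further: 0% = DMSO neutral control and 100% = excess unlabeled competitor peptide PRC23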
PglD DTNB: inhibitors of Campylobacter jejuni PglD acetyltransferase; hit rate 0.098% among 360,000; inhibition, % at 12.5 µM; purified PglD enzyme, DTNB colorimetric CoA detection; AID 602405; in the data active means inhibition above about 16%, passing the limit was not always enough
CAL PDZ FP-2: blocks peptide binding to human CAL PDZ domain. purified CAL PDZ, TMR-peptide fluorescence polarization, 1 h. inhibition, % at 20 µM. hit rate 0.02% among 330,000;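 active means highest replicate inhibition of at least 40%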;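 further: plate controls were DMSO neutral control wells for no effect and unlabeled competitor peptide control wells for full effect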
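Assay system – tagged CAL PDZ protein CerCALP, purified · Timing – 1 h at RT · Compound – single point, 20 µM · Measured by – fluorescence polarization from S- and P-plane intensities, G-factor corrected · Evaluation – inhibition from polarization loss · Probe or stimulus – TMR reporter peptide T*-PRC34 · Buffer or medium – pH 7.4 phosphate-saline buffer, reducing agent, detergent, IgG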
Active calls of the source: *; ? = inconclusive; nt = not tested or not shown; [ ] = dose if it differs, or a comment.

SMILES	Cneo AK release	miR122 inh	CAL PDZ FP-1	PglD DTNB	CAL PDZ FP-2
CCOc1ccc(C(=O)NC2CC3CCCC(C2)N3Cc2ccccc2)cc1 (stereo unspecified)	0	4	-2	7	50*
Cc1ccc(N(C)S(=O)(=O)c2c[nH]c3ccc([N+](=O)[O-])cc23)cc1	0	110*	2	-2	-2
CCOc1ccc(Cl)cc1CNCCCSc1ncccn1	0	-3	70*	-2	4
Cc1noc(C)c1NC(=O)N(C)C[C@@H]1Oc2ccc(NS(=O)(=O)c3cn(C)cn3)cc2CC(=O)N([C@H](C)CO)C[C@H]1C	103*	37[16.7 µM]	nt	3	nt
C[C@]12C=CC(=O)C=C1CCC1C2CC[C@@]2(C)C1CCC21OCCO1 (stereo partly specified)	-2	3	102*	-2	-1
O=C(OCC(=O)c1ccccc1)C1=NN(c2ccccc2)C(=O)CC1	4	-7	nt	3	0
Nc1cccc(CCc2ccncc2)c1	3	1	-2	-1	-1
CCCCCNCc1cccc(Br)c1	-2	2	-10	-4	-2
O=C1Nc2ccc(S(=O)(=O)NCCC3=CCCCC3)c3cccc1c23	-12	117*	-2	3	nt
O=C(C[C@@H]1C/C=C\CC[C@H](Cc2ccc(F)cc2)C(=O)OC[C@@H]2CCCN2C1=O)NCCO	-2	-7	-3	1	-1
C[C@@H]1CN([C@H](C)CO)C(=O)Cc2cc(NC(=O)Nc3cccc4ccccc34)ccc2O[C@@H]1CN(C)C(=O)NC1CCCCC1	11	121*[16.7 µM]	nt	2	nt
CCOC(=O)CC(=O)CSc1nc(C)cc(C)c1C#N	1	-2	39*	-1	-2
COc1ccc(CCNC(=O)CCn2c(=O)c3cccn3c3ccc(F)cc32)c(OC)c1OC	1	5	118*	2	-1
CCC(=O)N[C@H]1C=C[C@@H](CC(=O)OC)O[C@@H]1CO	88*	5[16.7 µM]	nt	0	nt
CC(C)CN1CCC(Oc2cccc(C(=O)NCCc3ccccc3)c2)CC1	-2	-4	29	0	-3
Cc1ccc(CCNC(=O)CCn2c(=O)c3cccn3c3ccc(F)cc32)cc1	-4	3	39*	-4	-1
O=C(C[C@@H]1C[C@@H]2c3cc(NC(=O)C4CCC4)ccc3O[C@@H]2[C@H](CO)O1)NCc1ccc(Cl)cc1	-2	-1[16.7 µM]	nt	3	nt
Cc1ccc(-c2nnc(Nc3ccc(C(=O)N(C)C)cc3)c3ccccc23)cc1S(=O)(=O)NCC1CCCO1 (stereo unspecified)	nt	nt	-6	nt	-7
COc1ccc(CN(C)C[C@@H]2Oc3ccc(NC(=O)Nc4ccc(F)cc4)cc3CC(=O)N([C@@H](C)CO)C[C@@H]2C)cc1	1	-2[16.7 µM]	nt	2	nt
CCOC(=O)c1[nH]c2c(c1C)C(=O)CC(c1ccco1)C2 (stereo unspecified)	1	?	nt	-2	-1
COc1ccc(CN2C3CCC2CC(NC(=O)c2cccc(F)c2)C3)cc1 (stereo unspecified)	3	4	-1	-4	-1
CN1CCC(OC(=O)COc2ccc(F)cc2)CC1	29	-5	47*	4	11
COc1ccc(OC)c(S(=O)(=O)N2CCC3(CC2)OCCN3S(=O)(=O)c2cccs2)c1	2	107*	-3	-2	-4
Cn1cnnc1SCC(=O)NCCc1ccc(Cl)cc1Cl	nt	nt	nt	nt	-1
COc1ccc(C)cc1S(=O)(=O)Nc1cc2c3c(c1)CC(=O)N3CCC2	1	34	nt	-1	0
SMILES	Cneo AK release	miR122 inh	CAL PDZ FP-1	PglD DTNB	CAL PDZ FP-2
Cc1cc(C(=O)Nc2ccc3c(c2)C(=O)N(C)[C@@H]2CC[C@@H](CC(=O)N[C@@H](C)c4ccccc4)O[C@@H]2CO3)no1	83*	-17[16.7 µM]	nt	2	nt
O=S1(=O)c2ccc(Br)cc2N2CCC[C@@H]2CN1Cc1ccc(Cl)cc1	2	7	28	-2	-2
Cc1noc(C)c1NC(=O)Nc1cccc2c1O[C@H](CN(C)CC1CCCCC1)[C@H](C)CN([C@H](C)CO)C2=O	55	6[16.7 µM]	nt	18*	nt
COc1ccc(Br)cc1CNc1ccc(O)cc1	0	-2	-4	5	-1
O=C1NC(=O)N(Cc2ccccc2)CC1Br (stereo unspecified)	-2	-6	31*	2	-1
N#Cc1cccc(-c2ccc([C@H]3[C@H]4CN(C(=O)Nc5cccc(F)c5)CCCCN4[C@H]3CO)cc2)c1	1	-9[16.7 µM]	nt	-4	nt
CCCCNS(=O)(=O)c1ccc2nc(SCC(N)=O)[nH]c2c1	-1	153*	-4	3	1
C[C@@H]1CN([C@@H](C)CO)C(=O)c2cc(C3=CCCCC3)cnc2O[C@H]1CN(C)C(=O)c1ccncc1	-3	3[16.7 µM]	nt	1	nt
O=C(OCc1csc(-c2ccccc2)n1)C1=NN(c2ccccc2)C(=O)CC1	0	-8	31*	4	0
Nc1ccc(Oc2cccc(Oc3ccc(N)cc3)c2)cc1	nt	nt	39*	nt	-4
COCc1cc(Sc2cccc(Cl)c2Cl)nc(-c2ccccc2)n1	5	-2	36*	0	-1
O=C1Nc2ccc(S(=O)(=O)NCCCO)c3cccc1c23	-2	82	1	-2	0
CNC[C@H]1Oc2cc(-c3ccc(C)cc3)ccc2S(=O)(=O)N([C@H](C)CO)C[C@@H]1C	-2	-3[16.7 µM]	nt	2	nt
C[C@@H]1CN([C@H](C)CO)C(=O)c2cc(NC(=O)Cc3ccccc3)ccc2O[C@@H](C)CCCCO[C@H]1CN(C)C(=O)CCC(F)(F)F	9	-6[16.7 µM]	nt	0	nt
C[C@H](NC(=O)C[C@H]1CC[C@@H](NC(=O)Cc2ccccn2)[C@@H](CO)O1)c1ccccc1	96*	3[16.7 µM]	nt	2	nt
CC(=O)C[C@H]1c2cc(C(F)(F)F)ccc2S(=O)(=O)N1c1ccccc1	-1	99*	-3	4	-1
CCN(CC)c1ccc(NC(=O)c2ccccn2)cc1S(=O)(=O)Nc1ccccc1OC	1	125*	-3	0	-2
O=C(O)/C=C/C(=O)Nc1ccc2c(c1)C(=O)c1ccccc1C2=O	nt	nt	98*	nt	0
COC(=O)c1ccc2c(=O)n(Cc3ccc(C(=O)NCCCN4CCC(C)CC4)cc3)c(=S)[nH]c2c1	nt	nt	-7	nt	-3
COc1ccc(-c2nc(N)ncc2-c2ccc(OC)c(OC)c2)c(O)c1	-2	nt	59*	2	nt
Cc1ccc2ccc(C(Nc3cccc(C(F)(F)F)c3)c3cccnc3)c(O)c2n1 (stereo unspecified)	4	-2	43*	-7	0
C[C@@H]1CN([C@H](C)CO)C(=O)Cc2cc(NS(=O)(=O)c3cn(C)cn3)ccc2O[C@@H]1CN(C)C(=O)NC1CCCCC1	-3	1[16.7 µM]	nt	-2	nt
O=C(O)CC(=O)NC12CC3CC(CC(C3)C1)C2	0	-7	1	4	0

Assay outcomes deposited in PubChem by Broad Institute.
